Source: ChEMBL document CHEMBL3797060, “Discovery of 5-Chloro-1-(5-chloro-2-(methylsulfonyl)benzyl)-2-imino-1,2-dihydropyridine-3-carboxamide (TAK-259) as a Novel, Selective, and Orally Active α1D Adrenoceptor Antagonist with Antiurinary Frequency Effects: Reducing Human Ether-a-go-go-Related Gene (hERG) Liabilities” (J Med Chem, 2016)
Each block holds one compound with its values, some of them ahead of it.

Experiments:
[1] = target: T1, Alpha-1D adrenergic receptor (Homo sapiens, UniProt P25100); experiment: Displacement of 7-methoxy-[3H]-prazosin from human alpha1D adrenergic receptor expressed in CHO-K1 cell membranes incubated for 60 mins by liquid scintillation counting analysis
T1 sequence (P25100 whole entry): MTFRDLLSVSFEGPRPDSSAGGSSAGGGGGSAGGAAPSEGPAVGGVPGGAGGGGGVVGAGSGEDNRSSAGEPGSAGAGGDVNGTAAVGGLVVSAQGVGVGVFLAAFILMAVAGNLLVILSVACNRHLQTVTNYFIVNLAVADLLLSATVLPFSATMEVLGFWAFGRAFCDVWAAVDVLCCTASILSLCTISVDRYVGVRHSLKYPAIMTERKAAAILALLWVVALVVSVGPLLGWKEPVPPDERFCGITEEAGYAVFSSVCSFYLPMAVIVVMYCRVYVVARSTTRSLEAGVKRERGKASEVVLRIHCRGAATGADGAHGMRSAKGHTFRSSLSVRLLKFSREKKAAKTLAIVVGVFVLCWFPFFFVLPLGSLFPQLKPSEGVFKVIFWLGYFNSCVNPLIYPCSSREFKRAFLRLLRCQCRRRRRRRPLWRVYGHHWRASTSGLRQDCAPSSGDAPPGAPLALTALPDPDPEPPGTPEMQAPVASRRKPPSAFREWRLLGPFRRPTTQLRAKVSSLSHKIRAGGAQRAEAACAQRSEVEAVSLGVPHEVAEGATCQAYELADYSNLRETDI
In short: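 CHO-K1 stable-line membranes (10 µg protein), 2.5 nmol/L ligand, Tris-HCl pH 7.5 with MgCl2, EDTA and 0.5% BSA, 12 compound concentrations, room temperature. Filtered and counted; nonspecific binding with 10 µmol/L phentolamine. IC50 by logistic regression, converted to Ki by Cheng-Prusoff with Kd 0.93 (α1A), 0.35 (α1B), 0.26 (α1D) nmol/L. Triplicate mean, 95% CI.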

[2] = target: hERG (KCNH2) (Homo sapiens, UniProt Q12809); experiment: Inhibition of human ERG channel expressed in CHO cells assessed as peak tail current at 10 uM incubated for 5 mins by patch-clamp assay; type: cell-based; conditions: CHO cells expressing human ERG channel
Chain of hERG (KCNH2) (Q12809 whole entry): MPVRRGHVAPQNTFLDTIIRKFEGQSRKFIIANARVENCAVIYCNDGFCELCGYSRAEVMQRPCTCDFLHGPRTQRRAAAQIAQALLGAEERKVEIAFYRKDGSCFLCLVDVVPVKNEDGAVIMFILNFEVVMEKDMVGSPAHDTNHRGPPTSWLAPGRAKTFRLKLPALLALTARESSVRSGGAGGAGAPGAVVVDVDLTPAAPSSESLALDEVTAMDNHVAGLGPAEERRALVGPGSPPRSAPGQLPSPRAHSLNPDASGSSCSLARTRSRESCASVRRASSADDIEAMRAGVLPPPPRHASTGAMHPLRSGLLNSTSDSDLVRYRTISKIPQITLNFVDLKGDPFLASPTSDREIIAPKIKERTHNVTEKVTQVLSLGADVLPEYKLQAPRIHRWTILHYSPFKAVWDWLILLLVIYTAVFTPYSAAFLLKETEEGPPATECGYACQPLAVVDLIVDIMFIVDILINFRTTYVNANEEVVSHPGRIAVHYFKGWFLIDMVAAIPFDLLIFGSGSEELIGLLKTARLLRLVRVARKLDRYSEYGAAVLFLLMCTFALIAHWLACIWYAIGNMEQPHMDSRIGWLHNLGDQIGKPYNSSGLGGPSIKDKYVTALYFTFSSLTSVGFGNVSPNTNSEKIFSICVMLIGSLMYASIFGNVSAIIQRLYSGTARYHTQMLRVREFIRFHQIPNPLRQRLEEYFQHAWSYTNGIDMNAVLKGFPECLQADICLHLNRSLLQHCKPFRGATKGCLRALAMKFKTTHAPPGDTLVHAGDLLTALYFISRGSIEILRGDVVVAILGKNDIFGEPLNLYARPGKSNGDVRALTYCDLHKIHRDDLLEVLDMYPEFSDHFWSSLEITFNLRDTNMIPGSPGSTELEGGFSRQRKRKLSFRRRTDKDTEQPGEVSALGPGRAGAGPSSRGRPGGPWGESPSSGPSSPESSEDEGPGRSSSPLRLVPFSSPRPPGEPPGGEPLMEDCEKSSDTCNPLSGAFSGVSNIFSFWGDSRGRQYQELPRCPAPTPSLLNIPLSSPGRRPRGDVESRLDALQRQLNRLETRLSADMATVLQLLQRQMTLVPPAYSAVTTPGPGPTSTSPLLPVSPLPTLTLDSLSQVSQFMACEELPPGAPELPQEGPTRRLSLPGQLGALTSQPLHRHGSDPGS
In short: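 CHO cells stably expressing hERG, grown at 32 °C, 5% CO2 in Ham's F-12 with 10% FBS and 500 µg/mL Geneticin. Population patch clamp with PBS (Ca/Mg) outside, KCl/MgCl2/EGTA/HEPES pH 7.3 inside, amphotericin B perforation. Holding −80 mV, step to 40 mV 2 s, then −50 mV 2 s. Peak tail current taken before and after 5 min compound exposure, inhibition = 100 − post/pre×100, n = 3 or 4.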

[3] = Total clearance in rat at 0.1 mg/kg, iv administered via cassette dosing by LC/MS/MS analysis; type: ADME, organism-based; conditions: in vivo
In short: (§1)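 Cassette dosing iv at 0.1 mg/kg in DMA/1,3-butanediol (1:1) to fed rats. Blood collected after dosing and centrifuged to plasma, which was deproteinized and centrifuged; supernatant concentrations measured by LC/MS/MS.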

[4] = Cmax in rat at 1 mg/kg, po administered via cassette dosing by LC/MS/MS analysis; type: ADME, organism-based; parameters: dose 1 mg/kg, route oral; conditions: in vivo
In short: (§2)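 Fed rats dosed orally at 1 mg/kg as 0.5% methylcellulose suspension by cassette dosing; bioavailability also uses an iv arm of 0.1 mg/kg in DMA/1,3-butanediol (1:1). Plasma obtained from blood by centrifugation, deproteinized, and measured by LC/MS/MS. Values are averages of three rats.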

[5] = AUC in rat at 1 mg/kg, po administered via cassette dosing by LC/MS/MS analysis; type: ADME, organism-based; conditions: in vivo; in short: as §2
[6] = Mean residence time in rat at 1 mg/kg, po administered via cassette dosing by LC/MS/MS analysis; type: ADME, organism-based; conditions: in vivo; in short: as §2
[7] = species on record: Homo sapiens; experiment: Selectivity ratio of Ki for human alpha1B adrenergic receptor to Ki for human alpha1D adrenergic receptor
In short: (§3)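 Membranes from CHO-K1 cells stably expressing human α1A, α1B or α1D receptors (10 µg protein) incubated 60 min at room temperature with 2.5 nmol/L 7-methoxy[3H]-prazosin and 12 compound concentrations in Tris-HCl pH 7.5 buffer with MgCl2, EDTA, 0.5% BSA. Bound counts taken after filtration; nonspecific binding defined with 10 µmol/L phentolamine.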

[8] = Oral bioavailability in rat at 1 mg/kg administered via cassette dosing by LC/MS/MS analysis; type: ADME, organism-based; conditions: in vivo; in short: as §2
[9] = species on record: Homo sapiens; experiment: Selectivity ratio of Ki for human alpha1A adrenergic receptor to Ki for human alpha1D adrenergic receptor; in short: as §3
[10] = Volume of distribution at steady state in rat at 0.1 mg/kg, iv administered via cassette dosing by LC/MS/MS analysis; type: ADME, organism-based; conditions: in vivo, read-out: Vdss; in short: as §1
[11] = test system: Rattus norvegicus; experiment: Inhibition of nonvoiding contractions during urinary storage phase in iv dosed Wistar rat with bladder outlet obstruction after 10 mins by cystometrogram; type: functional
[12] = test system: Urinary bladder; experiment: Inhibition of (R)-(-)-phenylephrine hydrochloride-induced contractions in Wistar rat bladder with outlet obstruction treated every 30 minutes post (R)-(-)-phenylephrine hydrochloride challenge; type: functional
[13] = test system: Rattus norvegicus; experiment: Reduction of urinary frequency in po dosed Sprague-Dawley rat with cyclophosphamide-induced cystitis assessed as increased voiding intervals administered at voiding intervals less <7.2 mins measured after 5 to 35 mins by cystometrogram; type: functional; conditions: Urine, read-out: MED

SMILES: N=c1c(C(N)=O)cc(Cl)cn1Cc1ccc(Cl)cc1
Ki [1]: 23 nM

SMILES: CCNC(=O)c1cc(Cl)cn(Cc2ccccc2)c1=N
Ki [1]: > 940 nM

SMILES: Cc1cccc(Cn2cc(Cl)cc(C(N)=O)c2=N)c1
Ki [1]: 7.5 nM

SMILES: N=c1c(C(N)=O)cc(Cl)cn1Cc1cccnc1
Ki [1]: 250 nM

SMILES: CC(c1cccc(Cl)c1)n1cc(Cl)cc(C(N)=O)c1=N (stereo not given)
Ki [1]: 0.66 nM | inhibition at 5 min, 10 µM [2]: 48%

SMILES: N=c1c(C(N)=O)cc(Cl)cn1Cc1ccccn1
Ki [1]: 420 nM

SMILES: CC(C)(C)Cn1cc(Cl)cc(C(N)=O)c1=N
Ki [1]: 820 nM

SMILES: N=c1c(C(N)=O)cc(Cl)cn1Cc1ccccc1Cl
Ki [1]: 39 nM

SMILES: N=c1c(C(N)=O)cc(Cl)cn1Cc1cc(Cl)cc(C(N)=O)c1
clearance [3]: 47.2 mL/min/kg | Cmax [4]: 3.2 ng/mL | AUC [5]: 10.8 ng·h/mL | MRT [6]: 2.47 h | Ki [1]: 3.7 nM | Ratio Ki [7]: > 320 | bioavailability [8]: 3% | inhibition at 5 min, 10 µM [2]: 13% | Ratio Ki [9]: > 730 | Vd [10]: 3.21 L/kg

SMILES: N=c1c(C(N)=O)cccn1Cc1ccccc1
Ki [1]: 880 nM

SMILES: N=c1c(C(N)=O)cc(Cl)cn1Cc1ccco1
Ki [1]: 160 nM

Continued, in another order:

Ki [1]: 26 nM
SMILES: N=c1c(C(N)=O)cc(Cl)cn1Cc1cccc(C(N)=O)c1

Ratio Ki [7]: 11 | Ratio Ki [9]: 0.7
SMILES: CCOc1ccccc1OCCN[C@H](C)Cc1ccc(OC)c(S(N)(=O)=O)c1

Ki [1]: 15 nM
SMILES: CC(c1cccc(S(C)(=O)=O)c1)n1cc(Cl)cc(C(N)=O)c1=N (stereo not given)
inhibition at 5 min, 10 µM [2]: 19%

clearance [3]: 39.2 mL/min/kg | Cmax [4]: 142 ng/mL | AUC [5]: 368 ng·h/mL | MRT [6]: 3.14 h | Ki [1]: 1.6 nM | Ratio Ki [7]: > 750 | bioavailability [8]: 86% | Ratio Ki [9]: > 1700 | Vd [10]: 4.68 L/kg
SMILES: C[C@H](c1cccc(C#N)c1)n1cc(Cl)cc(C(N)=O)c1=N [(R)-9s]
inhibition [11]: Dose-dependent effect | ED50 ([11]; read-out: ID50 (the source's name)): 4.4 µg/kg | inhibition [12]: Dose-dependent effect | IC30 ([12]; 0.5 h): 15 nM | minimal effective dose [13]: 10 µg/kg | inhibition at 5 min, 10 µM [2]: 25%

Ki [1]: 16 nM
SMILES: N=c1c(C(N)=O)cc(Cl)cn1CCc1ccccc1

Ki [1]: 130 nM
SMILES: C[C@@H](c1cccc(C#N)c1)n1cc(Cl)cc(C(N)=O)c1=N [(S)-9s]
inhibition at 5 min, 10 µM [2]: 57%

Ki [1]: 54 nM
SMILES: N=c1c(C(N)=O)cc(Cl)cn1CCCc1ccccc1
